Compound activity deposited in PubChem BioAssay by Sanford-Burnham Center for Chemical Genomics.
APOBEC3G inh: APOBEC3G DNA deaminase inhibitors, primary screen, biochemical, fluorescence, single-stranded DNA substrate, uHTS; inhibition, % at 20 µM; hit rate 0.28% among 330,000; DNA dC->dU-editing enzyme APOBEC-3G (Homo sapiens), Q9HC16; recombinant A3G, ssDNA deamination FAM/TAMRA fluorescence;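 active = inhibition of at least 40% at 20 µM, with no more than 30% in the related APOBEC3A deaminase screen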
CXCR6 inh: CXCR6 receptor inhibitors, primary screen, cell-based, beta-arrestin, luminescence, CHO-K1 PathHunter, 1536-well; C-X-C chemokine receptor type 6 (Homo sapiens), O00574; inhibition, % at 20 µM; hit rate 0.36% among 360,000; AID 602244, 2012; in the data active = inhibition above about 34%, passing the limit was not always enough;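 note: antagonist mode with CXCL16 agonist at 10 nM final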
APJ antagonist: antagonists of human apelin receptor APJ, primary screen, CHO-K1 cells, beta-arrestin complementation, luminescence; inhibition, % at 20 µM; hit rate 0.32% among 330,000;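 active = inhibition above about 40% at 20 µM, limit read from the data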;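 note: cells challenged with 10 nM apelin-13 agonist together with compound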
CCR6 antagonist: CCR6 receptor antagonists, primary screen, cell-based, CHO-K1, luminescence, beta-arrestin, uHTS. inhibition, % at 20 µM. CHO-K1 CCR6 PathHunter beta-arrestin, CCL20-stimulated. C-C chemokine receptor type 6 (Homo sapiens), P51684. hit rate 0.49% among 340,000;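 active = compounds whose inhibition of the agonist-driven luminescence signal at 20 µM reaches about 50%, limit read from the data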;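 note: cells stimulated with CCL20 at 14 nM final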
Target sequence (P51684 whole entry, looked up): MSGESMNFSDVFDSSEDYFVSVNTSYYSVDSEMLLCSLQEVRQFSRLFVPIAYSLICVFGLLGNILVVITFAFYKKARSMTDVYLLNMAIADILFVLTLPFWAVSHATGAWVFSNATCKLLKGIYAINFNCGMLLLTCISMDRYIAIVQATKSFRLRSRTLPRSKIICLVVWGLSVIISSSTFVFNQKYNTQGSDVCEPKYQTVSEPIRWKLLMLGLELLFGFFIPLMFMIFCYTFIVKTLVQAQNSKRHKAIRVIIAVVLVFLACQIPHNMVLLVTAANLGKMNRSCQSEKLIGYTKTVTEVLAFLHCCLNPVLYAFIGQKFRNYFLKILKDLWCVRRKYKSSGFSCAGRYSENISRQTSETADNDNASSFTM
APJ agonist: agonists of human apelin receptor APJ, primary screen, CHO-K1 cells, PathHunter beta-arrestin, luminescence; AID 2520, 2010; activation, % at 20 µM; hit rate 0.11% among 330,000; 0% DMSO wells, 100% apelin;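 active = activation more than six SD over the plate average, tested at 20 µM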
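Test system: CHO-K1 APJ beta-arrestin complementation cell line. Amount: cell density 1000 per well. Controls: DMSO negative, 10 nM Apelin-13 positive. Signal: luminescent beta-gal fragment complementation, chemiluminescent substrate. Read-out basis: agonist-driven arrestin binding to APJ. Timing: compound stimulation 90 min at 25 °C, detection 60 min.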
APOBEC3A inh: APOBEC3A ssDNA deaminase inhibitors, primary screen, selectivity assay for APOBEC3G inhibitor project, biochemical, FAM/TAMRA oligo cleavage fluorescence. inhibition, % at 20 µM. AID 493011, 2011. DNA dC->dU-editing enzyme APOBEC-3A (Homo sapiens), P31941. hit rate 0.41% among 330,000. recombinant A3A, FAM/TAMRA ssDNA deamination fluorescence;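 active = at least 40% inhibition at 20 µM here, with at most 30% in a related deaminase screen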
Target sequence (P31941 whole entry, looked up): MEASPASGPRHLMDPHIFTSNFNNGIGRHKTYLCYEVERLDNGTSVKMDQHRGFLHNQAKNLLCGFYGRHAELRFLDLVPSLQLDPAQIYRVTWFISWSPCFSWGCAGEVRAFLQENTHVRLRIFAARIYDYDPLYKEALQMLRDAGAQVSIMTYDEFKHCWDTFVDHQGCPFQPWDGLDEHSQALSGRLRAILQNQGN
A number is an active result; ! = a repeat was not active. Most compounds without a hit are left out; they make up all but 1.4% or so of the library.

What do the screens show for `Cc1cc(C)c(S(=O)(=O)ON2C(=O)c3ccccc3C2=O)cc1C`?
APOBEC3G inh: inactive; CXCR6 inh: inactive; APJ antagonist: inactive; CCR6 antagonist: 67; APJ agonist: inactive; APOBEC3A inh: inactive

Results for COc1cc(/C=C2/C(=O)NN(c3ccc(Cl)cc3)C2=O)ccc1OC(=O)c1ccco1 ?
APOBEC3G inh: inactive; CXCR6 inh: 50; APJ antagonist: inactive; CCR6 antagonist: 72; APJ agonist: inactive; APOBEC3A inh: inactive

Results for Cc1ccc(CN2C(=O)C(Cc3ccccc3)Nc3ncnc(N4CCCCC4)c32)cc1 (stereo unspecified) ?
APOBEC3G inh: inactive; CXCR6 inh: 41!; APJ antagonist: inactive; CCR6 antagonist: 51; APJ agonist: inactive; APOBEC3A inh: inactive

What do the screens show for `CC(=O)n1cc(C(C[N+](=O)[O-])SCCN)c2ccccc21` (stereo unspecified)?
APOBEC3G inh: inactive; CXCR6 inh: inactive; APJ antagonist: inactive; CCR6 antagonist: 60; APJ agonist: inactive; APOBEC3A inh: inactive

Results for Cc1ccc(S(=O)(=O)N2c3ccccc3NC(=O)CC2C)cc1 (stereo unspecified) ?
APOBEC3G inh: inactive; CXCR6 inh: inactive; APJ antagonist: inactive; CCR6 antagonist: inactive; APJ agonist: inactive; APOBEC3A inh: inactive

Results for Nc1c(S(=O)(=O)O)cc(NC(=O)c2ccccc2)c2c1C(=O)c1ccccc1C2=O ?
APOBEC3G inh: inactive; CXCR6 inh: inactive; APJ antagonist: inactive; CCR6 antagonist: 55; APJ agonist: inactive; APOBEC3A inh: inactive

How did N#Cc1c(N)sc(=S)c2c1CCN(Cc1ccccc1)C2 do in these assays?
APOBEC3G inh: 53; APJ antagonist: inactive; APJ agonist: inactive; APOBEC3A inh: inactive

Results for O=C(Cn1cnc2ccccc21)Nc1cccc(S(=O)(=O)N2CCCC2)c1 ?
APOBEC3G inh: inactive; CXCR6 inh: inactive; APJ antagonist: inactive; CCR6 antagonist: inactive; APJ agonist: inactive; APOBEC3A inh: inactive

How did Oc1csc(Cc2nc(-c3ccc4ccccc4c3)cs2)n1 do in these assays?
APOBEC3G inh: inactive; CXCR6 inh: inactive; APJ antagonist: inactive; CCR6 antagonist: 56; APJ agonist: inactive; APOBEC3A inh: inactive

Results for Cc1c(C)c(C)c(C(=O)c2ccc(NC(=O)c3ccccc3C(=O)O)cc2)c(C)c1C ?
APOBEC3G inh: inactive; CXCR6 inh: inactive; APJ antagonist: inactive; CCR6 antagonist: inactive; APJ agonist: inactive; APOBEC3A inh: inactive

What do the screens show for `O=Cc1ccc(O)c2ncccc12`?
APOBEC3G inh: inactive; CXCR6 inh: 47; APJ antagonist: inactive; CCR6 antagonist: inactive; APJ agonist: inactive; APOBEC3A inh: inactive

Results for CC(NNC(=S)N1CCN(c2ccccn2)CC1)c1nccc2ccccc12 (stereo unspecified) ?
CXCR6 inh: inactive; CCR6 antagonist: 64

Results for Cc1ccc(CNC(=O)C2CCCN(S(=O)(=O)c3c(C)noc3C)C2)cc1 (stereo unspecified) ?
APOBEC3G inh: inactive; CXCR6 inh: inactive; APJ antagonist: inactive; CCR6 antagonist: inactive; APJ agonist: inactive; APOBEC3A inh: inactive

How did Cc1ccc(C(=O)Nc2ccc(NC(=O)c3cccs3)cc2)cc1[N+](=O)[O-] do in these assays?
APOBEC3G inh: inactive; CXCR6 inh: inactive; APJ antagonist: inactive; CCR6 antagonist: inactive; APJ agonist: inactive; APOBEC3A inh: inactive

How did O=c1cc(-c2ccccc2Cl)oc2cccc(O)c12 do in these assays?
APOBEC3G inh: inactive; CXCR6 inh: inactive; APJ antagonist: inactive; CCR6 antagonist: inactive; APJ agonist: inactive; APOBEC3A inh: inactive

Results for C=CCS/C(N)=N\N=C\c1cc(Br)cc([N+](=O)[O-])c1O ?
APOBEC3G inh: inactive; CXCR6 inh: 34; APJ antagonist: inactive; CCR6 antagonist: 62; APJ agonist: inactive; APOBEC3A inh: inactive

How did CS(=O)(=O)c1ncc(Cl)c(C(=O)Nc2ccc3ccccc3c2)n1 do in these assays?
CXCR6 inh: 70; CCR6 antagonist: 81

How did Nc1[nH]n(-c2ccccc2)c(=O)c1N=Nc1ccccc1[N+](=O)[O-] do in these assays?
APOBEC3G inh: inactive; CXCR6 inh: inactive; APJ antagonist: inactive; CCR6 antagonist: inactive; APJ agonist: inactive; APOBEC3A inh: inactive

What do the screens show for `CCCn1c2ccccc2c2nnc(SCC(=O)Nc3ncccn3)nc21`?
APOBEC3G inh: inactive; CXCR6 inh: 43; APJ antagonist: inactive; CCR6 antagonist: 63; APJ agonist: inactive; APOBEC3A inh: inactive

How did COc1ccc(C(=O)/C=C/C(=O)N(CC(=O)NC2CCCCC2)Cc2ccccc2OC)c(O)c1 do in these assays?
CXCR6 inh: 64; CCR6 antagonist: 84

What do the screens show for `Cc1cc(C)n(CCc2nc(-c3cccs3)cs2)n1`?
APOBEC3G inh: inactive; CXCR6 inh: inactive; APJ antagonist: inactive; CCR6 antagonist: inactive; APJ agonist: inactive; APOBEC3A inh: inactive

How did COc1ccc(C(=O)N/N=C/c2sc(N3CCOCC3)nc2-c2ccccc2)cc1OC do in these assays?
APOBEC3G inh: inactive; CXCR6 inh: inactive; APJ antagonist: inactive; CCR6 antagonist: inactive; APJ agonist: inactive; APOBEC3A inh: inactive

Results for COc1ccc(Cl)cc1/C=C1/C(=O)ON=C1C ?
APOBEC3G inh: inactive; CXCR6 inh: inactive; APJ antagonist: inactive; CCR6 antagonist: inactive; APJ agonist: inactive; APOBEC3A inh: inactive

How did O=S(=O)(NC(=S)c1ccccc1)c1ccccc1 do in these assays?
APOBEC3G inh: inactive; CXCR6 inh: inactive; APJ antagonist: inactive; CCR6 antagonist: inactive; APJ agonist: inactive; APOBEC3A inh: inactive

What do the screens show for `NC(N)=N/N=C(\N=Nc1ccccc1)c1ccc(Cl)cc1`?
CXCR6 inh: inactive; CCR6 antagonist: 63

What do the screens show for `Fc1ccccc1N1CCN(C(c2ccnc3ccccc23)c2nnnn2-c2ccc3c(c2)OCCO3)CC1` (stereo unspecified)?
CXCR6 inh: inactive

How did OC[C@H]1O[C@@H](c2nc(-c3cccc4ccccc34)no2)[C@H](O)[C@@H]1O do in these assays?
CXCR6 inh: inactive

How did Cc1cc(N2CCOCC2)ccc1/C=C\[N+](=O)[O-] do in these assays?
APOBEC3G inh: inactive; CXCR6 inh: inactive; APJ antagonist: inactive; CCR6 antagonist: 56; APJ agonist: inactive; APOBEC3A inh: inactive

What do the screens show for `O=C(CC1CC1)Nc1ccc2c(c1)[C@@H]1C[C@H](CC(=O)NC3CCCC3)O[C@@H](CO)[C@@H]1O2`?
CXCR6 inh: inactive

Results for O=C1CCCC(=O)N1c1ccc(N2CCN(c3ccc([N+](=O)[O-])cc3)CC2)c([N+](=O)[O-])c1 ?
APOBEC3G inh: inactive; APJ antagonist: inactive; APJ agonist: inactive; APOBEC3A inh: inactive
